We go through 7 molecules from ChEMBL document CHEMBL1139611, “Structure-activity relationships of novel endomorphin-2 analogues with N-O turns induced by alpha-aminoxy acids” (Bioorg Med Chem Lett, 2005).

The target of assay [1] is Delta-type opioid receptor (Rattus norvegicus, UniProt P33533). Description: Inhibition of [3H]DPDPE binding to Opioid receptor delta 1 of rat brain membrane. In a few lines: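 Competition binding on Wistar rat brain synaptosomal P2 membranes in 50 mM Tris–HCl, pH 7.4. […] Delta sites were labelled with [3H]DPDPE (1 nM, Kd 2.75 nM) for 3 h at 25 °C. Nonspecific binding was taken with naloxone. Ki was derived by Cheng–Prusoff; values are means of ≥3 experiments.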

The target of assay [2] is T1, Mu-type opioid receptor (Rattus norvegicus, UniProt P33535). In words: Inhibition of [3H]DAMGO binding to Opioid receptor mu 1 of rat brain membrane. The procedure, abridged:
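Rat brain synaptosomal P2 membranes from Wistar rats in 50 mM Tris-HCl, pH 7.4. […] Nonspecific binding was defined with naloxone. Ki was derived by Cheng-Prusoff. Values are means of at least three experiments.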

In assay [3] the target is Mu-type opioid receptor (Rattus norvegicus) (UniProt P33535). In words: Percent inhibition of [3H]-DAMGO binding to Opioid receptor mu 1 of rat brain membrane at 10 uM. Also noted: scale not given: the % may be the effect or the level left.
In assay [4] the target is Delta-type opioid receptor (Rattus norvegicus) (UniProt P33533). In words: Percent decrease of maximum binding towards Opioid receptor delta 1 in rat brain membrane using [3H]DPDPE at 10 uM concentration. It counts as cell membranes. Further details: scale not given: the % may be the effect or the level left; call rule not given here.
The target in assay [5] is T1, Mu-type opioid receptor. Description: Inhibition of [3H]DAMGO binding to Opioid receptor mu 1 of rat brain membrane; na= No activity.
The target of assay [6] is Opioid receptors; mu & delta (Rattus norvegicus) (UniProt P33533+P33535). In words: Selectivity ratio of Opioid receptor delta 1 to Opioid receptor mu 1. It counts as protein assay.
Assay [7] concerns the target Delta-type opioid receptor (Rattus norvegicus) (UniProt P33533). Description: Percent inhibition of [3H]DPDPE binding to Opioid receptor delta 1 of rat brain membrane at 10 uM. Further details: scale not given: the % may be the effect or the level left.

T1 sequence (P33535 whole entry): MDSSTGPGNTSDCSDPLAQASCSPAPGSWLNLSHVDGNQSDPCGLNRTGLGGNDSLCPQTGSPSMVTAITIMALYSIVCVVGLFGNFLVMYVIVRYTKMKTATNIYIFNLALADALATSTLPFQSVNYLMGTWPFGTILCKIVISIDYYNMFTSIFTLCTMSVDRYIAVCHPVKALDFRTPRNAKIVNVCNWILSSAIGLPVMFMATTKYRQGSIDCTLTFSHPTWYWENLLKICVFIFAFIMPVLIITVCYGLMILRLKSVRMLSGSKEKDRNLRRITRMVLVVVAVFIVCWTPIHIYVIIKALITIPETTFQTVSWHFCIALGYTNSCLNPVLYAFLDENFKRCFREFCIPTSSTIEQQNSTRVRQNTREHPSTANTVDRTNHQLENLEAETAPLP
Chain of Opioid receptors; mu & delta (Rattus norvegicus) (P33533 whole entry, looked up): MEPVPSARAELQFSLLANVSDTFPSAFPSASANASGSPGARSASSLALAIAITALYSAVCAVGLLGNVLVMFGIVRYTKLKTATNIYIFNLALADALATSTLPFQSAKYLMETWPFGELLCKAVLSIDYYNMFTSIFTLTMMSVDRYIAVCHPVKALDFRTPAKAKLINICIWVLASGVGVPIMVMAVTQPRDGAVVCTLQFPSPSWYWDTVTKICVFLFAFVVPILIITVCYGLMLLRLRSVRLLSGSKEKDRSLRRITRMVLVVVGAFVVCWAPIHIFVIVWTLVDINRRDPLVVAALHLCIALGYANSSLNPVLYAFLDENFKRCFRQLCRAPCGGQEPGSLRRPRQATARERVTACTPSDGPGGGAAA
Chain of Opioid receptors; mu & delta (Rattus norvegicus) (P33535 whole entry, looked up): as the sequence (P33535 whole entry) above
Chain of Delta-type opioid receptor (Rattus norvegicus) (P33533 whole entry): as the sequence (P33533 whole entry, looked up) above
Chain of Delta-type opioid receptor (P33533 whole entry): as the sequence (P33533 whole entry, looked up) above
Chain of Mu-type opioid receptor (Rattus norvegicus) (P33535 whole entry): as the sequence (P33535 whole entry) above

`NC(=O)[C@H](Cc1ccccc1)NC(=O)[C@H](Cc1ccccc1)NC(=O)[C@@H](Cc1ccccc1)NO[C@@H](N)Cc1ccc(O)cc1`: the Ki (in assay [1]; on Mu-type opioid receptor [2]) was more than 10 µM throughout. In addition, the Activity worked out at 22% in assay [3] and 18% in assay [4].
For the molecule `NC(=O)[C@H](Cc1ccccc1)NC(=O)[C@H](Cc1ccccc1)NC(=O)[C@H](Cc1ccccc1)NO[C@@H](N)Cc1ccc(O)cc1`, the Ki (commonly the equilibrium dissociation constant of an inhibitor or competing ligand from its target) in assay [1] is more than 10 µM; on Mu-type opioid receptor [5], “Not Active”. This molecule also returned an Activity in assay [4] of 30%.
Regarding `NC(=O)[C@H](Cc1ccccc1)NC(=O)[C@@H](Cc1ccccc1)NO[C@@H]1CCCN1C(=O)[C@@H](N)Cc1ccc(O)cc1`, the values for the Ki (in assay [1]; on Mu-type opioid receptor [2]) were more than 10 µM and 0.6 µM, respectively. Besides, in assay [6], the Selectivity is more than 17. The Activity in assay [7] came out at 30%.
Consider `NC(=O)[C@H](Cc1ccccc1)NC(=O)[C@@H](Cc1ccccc1)O/N=C/[C@@H]1CCCN1C(=O)[C@@H](N)Cc1ccc(O)cc1`, for which the results for the Ki (in assay [1]; at Mu-type opioid receptor [2]) were 37.1 µM and 4.04 µM, respectively. For the same molecule, the Selectivity in assay [6] was determined as 9.
For `NC(=O)[C@H](Cc1ccccc1)NC(=O)[C@H](Cc1ccccc1)O/N=C/[C@@H]1CCCN1C(=O)[C@@H](N)Cc1ccc(O)cc1`, in that order: 19.8 µM, 408 µM and 4.1.
For `NC(=O)[C@H](Cc1ccccc1)NC(=O)[C@H](Cc1ccccc1)NC(=O)[C@@H]1CCN(C(=O)[C@@H](N)Cc2ccc(O)cc2)C1`, in that order: 8.36 µM, 0.00823 µM and 1020.
Take `NC(=O)[C@H](Cc1ccccc1)NC(=O)[C@H](Cc1ccccc1)NO[C@@H]1CCCN1C(=O)[C@@H](N)Cc1ccc(O)cc1`: the inhibition constant Ki in assay [1] is more than 10 µM; on Mu-type opioid receptor [2], 0.434 µM. Further, the Selectivity in assay [6] was more than 23. In assay [7], this molecule returned an Activity of 15%.
